Reference: PMC5527967 (The Prostate, 2017)
Several values for one entry are separate records, joined by “and”; a condition that tells them apart may be missing. Equal entries are not always repeated. Where two headings read alike, the source gives them in different places. One block for each compound: values may come before it.

Tests used:
Akt [1] = assay: cell lysate CETSA; assay type: binding; conditions: cell lysate (in vitro), PC-3, compound 5 μM
How it was run: (§1)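 Exponentially grown PC-3 cells in RIPA with protease inhibitors were put through three liquid-nitrogen freeze-thaw cycles, then ultracentrifuged 20 min at 4°C. Soluble lysate was incubated with test compound (5 μM) or DMSO for 45 min at room temperature. Aliquots were heated 3 min at 37–69°C in 4°C steps, cooled 3 min, and spun. Supernatant was Western blotted. Bands were normalized to 0–100% and fitted with a Boltzmann sigmoid. ΔTm50 is the compound-minus-solvent temperature at 50% band loss. Three experiments.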

Akt [2] = assay: whole cell CETSA; assay type: cell-based; conditions: whole cell (in vivo), PC-3
How it was run: (§2)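 Intact PC-3 cells in regular media treated with test compound or solvent for 4 hrs, washed and collected in cold PBS. Aliquoted pellets heated 3 min at 37–69°C (4°C steps), cooled 2 min at room temperature, then iced. Lysed in RIPA by three liquid-nitrogen freeze-thaw cycles; soluble fraction Western blotted. Densities normalized 0–100%, Boltzmann sigmoid fit; ΔTm50 as compound vs solvent shift at 50% band loss.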

p110β [3] = biological target: T1, p110β (Homo sapiens, UniProt P42338); assay: cell lysate CETSA; assay type: binding
How it was run: as §1

p110β [4] = biological target: T1, p110β; assay: whole cell CETSA; assay type: cell-based; conditions: whole cell (in vivo), PC-3
How it was run: as §2

VPS34 = VPS34 (Homo sapiens, UniProt Q8NEB9); assay: cell lysate CETSA; assay type: binding
How it was run: as §1

aqueous solubility assay = assay type: physicochemical
p110γ = p110γ (Homo sapiens, UniProt P48736); assay: cell lysate CETSA; assay type: binding
How it was run: as §1

p110α = p110α (Homo sapiens, UniProt P42336); assay: cell lysate CETSA; assay type: binding
How it was run: as §1

Akt pS473 in LNCaP cells = assay: Western blot of Akt pS473; assay type: cell-based; conditions: 5 μM, 4 h
[5] = system: Akt pS473 in LNCaP/shPIK3CB#3 cells; assay: Western blot of Akt pS473; assay type: cell-based; conditions: LNCaP/shPIK3CB#3, 5 μM, 4 h
C4-2B cells [6] = assay: WST-8 cell growth inhibition; assay type: cell-based; conditions: read-out: Cell Growth Inhibition EC50 (95% CI)
How it was run: (§3)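 Cells seeded at 8,000 per well and grown 24 hrs, then exposed to increasing concentrations of test compound or solvent for 3 days. WST-8 reagent added for 2 hrs at 37°C and OD read at 450 nm. Growth inhibition taken as percentage of solvent control OD. EC50 from log concentration vs normalized response fit, variable slope. Three independent experiments.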

PC-3 cells = assay: WST-8 cell growth inhibition; assay type: cell-based; conditions: read-out: Cell Growth Inhibition EC50 (95% CI)
How it was run: as §3

C4-2B/MDV-R cells [7] = assay: WST-8 cell growth inhibition; assay type: cell-based; conditions: read-out: Cell Growth Inhibition EC50 (95% CI)
How it was run: as §3

Akt pS473 in C4-2B cells = assay: Western blot of FBS-stimulated Akt pS473; assay type: cell-based; conditions: 5 μM
How it was run: (§4)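 Cells serum-starved overnight, pretreated with test compound, then given 10% FBS. Lysates made in RIPA buffer with protease inhibitor cocktail, equal protein run on SDS-PAGE and transferred to PVDF. Blocked in 10% nonfat milk 1 hr, primary antibody (Akt pS473) overnight at 4°C, HRP secondary, chemiluminescent detection. Actin used as loading control.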

[8] = system: cyclin D1, CDK6 and p27^kip1 in C4-2B/MDV-R cells; assay: Western blot of G1 phase proteins; assay type: cell-based; conditions: 5 μM
How it was run: (§5)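 After overnight serum starvation, cells received a 30-min pretreatment with solvent or test compound (5 μM), were stimulated with 10% FBS and were harvested at several time points. Lysates (RIPA plus protease inhibitors) were immunoblotted on PVDF for cyclin D1, CDK6 and p27kip1, with chemiluminescent detection and actin as loading control.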

22RV1 cells = assay: WST-8 cell growth inhibition; assay type: cell-based; conditions: read-out: Cell Growth Inhibition EC50 (95% CI)
How it was run: as §3

C4-2B cells [9] = assay: flow cytometry cell cycle analysis; assay type: cell-based; conditions: 16 h after 10% FBS
How it was run: (§6)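 Cells serum-starved overnight to synchronise, pretreated 30 min with solvent or test compound, then stimulated with 10% FBS for 16 h. Cells trypsinized, fixed and stained with propidium iodide. Counted on a flow cytometer (FACS) and cell cycle phase distribution calculated. Mean and SEM from at least three repeated experiments.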

[10] = system: Akt pS473 in C4-2B/MDV-R cells; assay: Western blot of FBS-stimulated Akt pS473; assay type: cell-based; conditions: 5 μM
How it was run: as §4

[11] = system: cyclin D1, CDK6 and p27^kip1 in C4-2B cells; assay: Western blot of G1 phase proteins; assay type: cell-based; conditions: 5 μM
How it was run: as §5

C4-2B/MDV-R cells [12] = assay: flow cytometry cell cycle analysis; assay type: cell-based; conditions: 16 h after 10% FBS
How it was run: as §6

human p110α/p85α = human p110α/p85α (Homo sapiens, UniProt P42336); assay: Kinase-Glo Plus luminescent kinase assay; assay type: biochemical; conditions: read-out: IC50 p110α; 2 μM ATP, 37°C, 2 h
human p110δ/p85α = human p110δ/p85α (Homo sapiens, UniProt O00329); assay: Kinase-Glo Plus luminescent kinase assay; assay type: biochemical; conditions: read-out: IC50 p110δ; 2 μM ATP, 37°C, 2 h
[13] = cell lysate (in vitro), PC-3, compound 5 μM

T1 sequence (P42338 whole entry): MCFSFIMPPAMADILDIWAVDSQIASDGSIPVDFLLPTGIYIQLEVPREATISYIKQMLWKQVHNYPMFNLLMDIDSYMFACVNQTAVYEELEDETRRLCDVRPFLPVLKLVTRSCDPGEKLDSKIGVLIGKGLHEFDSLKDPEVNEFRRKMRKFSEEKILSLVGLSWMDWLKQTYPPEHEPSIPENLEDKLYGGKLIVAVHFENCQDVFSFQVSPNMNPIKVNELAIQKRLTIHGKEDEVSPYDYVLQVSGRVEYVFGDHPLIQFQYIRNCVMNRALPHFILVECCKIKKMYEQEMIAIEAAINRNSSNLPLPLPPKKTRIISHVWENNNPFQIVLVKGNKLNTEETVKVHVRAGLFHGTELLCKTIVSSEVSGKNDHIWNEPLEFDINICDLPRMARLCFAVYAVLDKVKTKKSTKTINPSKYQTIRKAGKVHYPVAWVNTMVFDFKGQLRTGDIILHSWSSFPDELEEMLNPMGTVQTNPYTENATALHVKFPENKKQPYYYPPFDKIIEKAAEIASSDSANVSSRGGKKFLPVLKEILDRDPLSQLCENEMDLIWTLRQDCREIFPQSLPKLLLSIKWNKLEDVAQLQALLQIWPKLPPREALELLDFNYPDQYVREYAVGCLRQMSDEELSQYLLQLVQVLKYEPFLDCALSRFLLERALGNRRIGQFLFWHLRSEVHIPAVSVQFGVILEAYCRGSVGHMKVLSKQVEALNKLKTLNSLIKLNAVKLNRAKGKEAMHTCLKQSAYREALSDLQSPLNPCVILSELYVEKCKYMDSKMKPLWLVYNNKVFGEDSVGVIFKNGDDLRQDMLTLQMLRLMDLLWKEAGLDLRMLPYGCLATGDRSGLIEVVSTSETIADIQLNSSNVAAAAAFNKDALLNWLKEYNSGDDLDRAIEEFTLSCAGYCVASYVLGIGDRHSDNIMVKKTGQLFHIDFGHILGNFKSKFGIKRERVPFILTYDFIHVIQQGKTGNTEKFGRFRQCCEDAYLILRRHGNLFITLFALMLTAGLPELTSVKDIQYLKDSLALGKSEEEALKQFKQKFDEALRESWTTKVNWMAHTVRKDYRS
VPS34, sequence (Q8NEB9 whole entry): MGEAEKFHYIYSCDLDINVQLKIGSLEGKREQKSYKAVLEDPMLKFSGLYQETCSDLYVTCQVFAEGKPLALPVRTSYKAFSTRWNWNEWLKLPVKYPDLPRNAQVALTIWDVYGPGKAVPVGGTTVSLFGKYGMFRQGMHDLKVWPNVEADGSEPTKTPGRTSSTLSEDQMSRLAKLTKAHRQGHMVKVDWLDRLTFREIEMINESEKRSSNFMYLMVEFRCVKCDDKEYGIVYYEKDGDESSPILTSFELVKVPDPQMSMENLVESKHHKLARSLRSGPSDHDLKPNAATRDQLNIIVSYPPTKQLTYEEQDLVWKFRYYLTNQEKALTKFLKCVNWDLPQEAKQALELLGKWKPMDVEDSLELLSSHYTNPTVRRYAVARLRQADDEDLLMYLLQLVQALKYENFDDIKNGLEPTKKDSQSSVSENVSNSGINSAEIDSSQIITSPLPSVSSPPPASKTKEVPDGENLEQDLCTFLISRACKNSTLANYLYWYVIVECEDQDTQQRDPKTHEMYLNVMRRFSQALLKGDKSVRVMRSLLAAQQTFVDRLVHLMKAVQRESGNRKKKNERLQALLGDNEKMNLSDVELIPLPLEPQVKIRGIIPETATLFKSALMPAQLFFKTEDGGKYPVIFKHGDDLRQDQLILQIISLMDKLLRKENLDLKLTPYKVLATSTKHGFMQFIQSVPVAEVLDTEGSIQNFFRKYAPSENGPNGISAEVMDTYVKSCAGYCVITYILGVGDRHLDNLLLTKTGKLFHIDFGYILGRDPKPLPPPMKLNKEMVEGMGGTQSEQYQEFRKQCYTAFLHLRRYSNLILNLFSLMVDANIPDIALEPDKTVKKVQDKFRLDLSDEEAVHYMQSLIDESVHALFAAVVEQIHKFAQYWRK
p110γ, sequence (P48736 whole entry): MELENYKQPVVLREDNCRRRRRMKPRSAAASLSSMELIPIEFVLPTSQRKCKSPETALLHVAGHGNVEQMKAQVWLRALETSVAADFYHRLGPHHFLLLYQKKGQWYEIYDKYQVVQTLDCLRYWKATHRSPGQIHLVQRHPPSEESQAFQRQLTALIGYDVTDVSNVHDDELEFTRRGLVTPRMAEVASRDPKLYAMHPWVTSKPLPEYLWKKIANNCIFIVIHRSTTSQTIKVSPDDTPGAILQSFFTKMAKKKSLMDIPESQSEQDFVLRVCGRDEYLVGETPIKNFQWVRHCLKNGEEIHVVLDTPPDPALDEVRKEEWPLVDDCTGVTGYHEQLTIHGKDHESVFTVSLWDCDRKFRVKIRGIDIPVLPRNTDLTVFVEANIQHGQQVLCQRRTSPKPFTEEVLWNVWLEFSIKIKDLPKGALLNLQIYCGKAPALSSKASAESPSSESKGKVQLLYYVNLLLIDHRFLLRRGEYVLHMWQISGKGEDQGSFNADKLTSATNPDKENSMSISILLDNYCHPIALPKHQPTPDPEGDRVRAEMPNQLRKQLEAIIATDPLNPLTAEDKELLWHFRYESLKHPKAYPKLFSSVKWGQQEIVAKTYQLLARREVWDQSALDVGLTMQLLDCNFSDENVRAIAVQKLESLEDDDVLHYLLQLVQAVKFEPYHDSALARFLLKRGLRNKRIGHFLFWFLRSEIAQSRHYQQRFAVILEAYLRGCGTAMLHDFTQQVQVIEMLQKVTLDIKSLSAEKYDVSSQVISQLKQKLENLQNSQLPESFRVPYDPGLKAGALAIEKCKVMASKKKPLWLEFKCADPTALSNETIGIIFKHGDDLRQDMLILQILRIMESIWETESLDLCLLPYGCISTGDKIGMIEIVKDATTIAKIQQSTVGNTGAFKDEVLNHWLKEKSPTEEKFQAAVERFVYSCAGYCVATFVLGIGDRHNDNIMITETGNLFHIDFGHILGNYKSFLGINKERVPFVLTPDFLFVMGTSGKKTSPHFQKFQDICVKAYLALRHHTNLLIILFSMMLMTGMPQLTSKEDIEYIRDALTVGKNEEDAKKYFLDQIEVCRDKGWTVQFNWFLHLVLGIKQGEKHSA
p110α, sequence (P42336 whole entry): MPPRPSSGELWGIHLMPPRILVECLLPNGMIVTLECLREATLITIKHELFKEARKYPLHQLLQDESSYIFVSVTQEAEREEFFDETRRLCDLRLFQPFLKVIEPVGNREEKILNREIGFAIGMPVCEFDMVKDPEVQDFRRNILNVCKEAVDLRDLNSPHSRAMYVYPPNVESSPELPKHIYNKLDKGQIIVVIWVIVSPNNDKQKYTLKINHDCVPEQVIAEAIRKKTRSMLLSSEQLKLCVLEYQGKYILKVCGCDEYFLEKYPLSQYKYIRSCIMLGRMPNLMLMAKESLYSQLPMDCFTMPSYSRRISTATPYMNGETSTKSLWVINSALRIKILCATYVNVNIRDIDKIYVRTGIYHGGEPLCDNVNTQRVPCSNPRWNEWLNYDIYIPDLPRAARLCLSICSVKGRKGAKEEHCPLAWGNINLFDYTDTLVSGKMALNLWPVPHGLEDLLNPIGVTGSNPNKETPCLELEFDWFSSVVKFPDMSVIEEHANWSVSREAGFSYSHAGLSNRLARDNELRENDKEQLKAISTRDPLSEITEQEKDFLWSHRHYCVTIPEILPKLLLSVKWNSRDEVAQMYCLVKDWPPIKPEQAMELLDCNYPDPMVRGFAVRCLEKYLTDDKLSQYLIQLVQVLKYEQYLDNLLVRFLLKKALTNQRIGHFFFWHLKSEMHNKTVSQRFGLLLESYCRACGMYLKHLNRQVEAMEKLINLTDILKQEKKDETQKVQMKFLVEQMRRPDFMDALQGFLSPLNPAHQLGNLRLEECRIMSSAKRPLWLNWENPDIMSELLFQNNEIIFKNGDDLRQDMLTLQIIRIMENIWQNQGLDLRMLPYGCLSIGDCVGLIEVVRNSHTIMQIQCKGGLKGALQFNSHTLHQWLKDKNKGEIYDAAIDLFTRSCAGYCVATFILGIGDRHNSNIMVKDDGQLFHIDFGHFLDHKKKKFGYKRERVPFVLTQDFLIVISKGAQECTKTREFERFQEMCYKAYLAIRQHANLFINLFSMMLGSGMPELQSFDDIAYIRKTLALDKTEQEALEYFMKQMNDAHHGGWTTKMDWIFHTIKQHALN
human p110α/p85α, sequence (P42336 whole entry): as above
human p110α/p85α, sequence (P27986 whole entry partner): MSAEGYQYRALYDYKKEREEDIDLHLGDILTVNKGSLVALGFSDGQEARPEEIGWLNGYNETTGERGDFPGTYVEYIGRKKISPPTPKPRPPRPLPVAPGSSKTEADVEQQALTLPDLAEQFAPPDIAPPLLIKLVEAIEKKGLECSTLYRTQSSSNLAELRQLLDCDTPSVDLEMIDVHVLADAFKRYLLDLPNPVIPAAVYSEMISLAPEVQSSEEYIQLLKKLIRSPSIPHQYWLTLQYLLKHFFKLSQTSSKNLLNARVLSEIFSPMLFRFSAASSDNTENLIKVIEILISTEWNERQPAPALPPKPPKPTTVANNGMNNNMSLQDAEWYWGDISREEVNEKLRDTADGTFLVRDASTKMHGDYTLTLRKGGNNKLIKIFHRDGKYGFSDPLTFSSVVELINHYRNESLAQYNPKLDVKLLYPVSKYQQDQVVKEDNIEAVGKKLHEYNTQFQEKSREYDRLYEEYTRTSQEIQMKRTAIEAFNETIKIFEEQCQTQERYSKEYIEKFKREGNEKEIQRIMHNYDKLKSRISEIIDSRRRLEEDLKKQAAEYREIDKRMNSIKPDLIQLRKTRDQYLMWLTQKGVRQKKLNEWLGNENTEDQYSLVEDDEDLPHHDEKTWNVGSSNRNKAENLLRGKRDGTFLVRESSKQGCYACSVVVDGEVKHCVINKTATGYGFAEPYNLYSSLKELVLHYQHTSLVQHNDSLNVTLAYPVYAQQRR

SMILES: CC(CC(C(N)=O)(c1ccccc1)c1ccccc1)N(C)C (stereo not drawn) [BL139]
ΔTm50 Akt (Akt [1]): 2.44 °C
ΔTm50 Akt (Akt [2]): 2.60 °C
ΔTm at 5 µM (p110β [3]; human, 0.75 h, read-out: ΔTm50 p110β): 12.4 °C
ΔTm50 p110β (p110β [4]; 240 min): 5.78 °C
ΔTm at 5 µM (VPS34; human, 0.75 h, read-out: ΔTm50 VPS34): 0.14 °C
solubility (aqueous solubility assay; aqueous): 37400 µg/mL and 99200 µM
ΔTm at 5 µM (p110γ; human, 0.75 h, read-out: ΔTm50 p110γ): 0.84 °C
ΔTm at 5 µM (p110α; human, 0.75 h, read-out: ΔTm50 p110α): 1.51 °C

SMILES: Cc1cc([C@@H](C)Nc2ccccc2C(=O)O)c2nc(N3CCOCC3)cc(=O)n2c1 [AZD6482]
effect on Akt pS473 (Akt pS473 in LNCaP cells): completely abolished
effect on Akt pS473 [5]: only partially inhibited

EC50 (PC-3 cells; Homo sapiens, PC-3, 72 h): 14.5 µM
EC50 (22RV1 cells; Homo sapiens, 22Rv1, 72 h): 26.1 µM
SMILES: Cc1c(Cn2c(C)nc3c(C(=O)O)cc(N4CCOCC4)cc32)cccc1C(F)(F)F [GSK2636771]
EC50 (C4-2B cells [6]; 72 h): 28.9 µM
effect on Akt pS473 (Akt pS473 in LNCaP cells): partial inhibitory effect
EC50 (C4-2B/MDV-R cells [7]; 72 h): 42.3 µM
effect on FBS-stimulated Akt pS473 levels (Akt pS473 in C4-2B cells): abolished
CDK6 protein levels [8]: no obvious alteration
FBS-induced increase of cyclin D1 protein levels [8]: largely suppressed
effect on Akt pS473 [5]: lost their inhibitory effect
cell cycle distribution (G0/G1 and S-phase) (C4-2B cells [9]): significantly increased G0/G1 population accompanied with a large reduction of S-phase cells
effect on FBS-stimulated Akt pS473 levels [10]: only partially suppressed
CDK6 protein levels [11]: no obvious alteration
FBS-induced increase of cyclin D1 protein levels [11]: largely suppressed
p27^kip1 protein levels [11]: largely elevated
cell cycle distribution (G0/G1 and S-phase) (C4-2B/MDV-R cells [12]): significantly increased G0/G1 population accompanied with a large reduction of S-phase cells

SMILES: Cc1nc(NC(=O)N2CCC[C@H]2C(N)=O)sc1-c1ccnc(C(C)(C)C(F)(F)F)c1 [BYL719]
effect on Akt pS473 (Akt pS473 in LNCaP cells): partial inhibitory effect

SMILES: Nc1cc(C(F)(F)F)c(-c2cc(N3CCOCC3)nc(N3CCOCC3)n2)cn1 [BKM120]
effect on Akt pS473 (Akt pS473 in LNCaP cells): completely abolished
effect on Akt pS473 [5]: retained their full capacity

SMILES: Cc1cc(C(C)Nc2ccccc2)c2nc(N3CCOCC3)cc(=O)n2c1 (stereo not drawn) [TGX221]
EC50 (C4-2B cells [6]; C4-2B, 3 days): 22.6 µM
ΔTm50 Akt (Akt [1]): 1.49 °C
effect on Akt pS473 (Akt pS473 in LNCaP cells): partial inhibitory effect
EC50 (PC-3 cells; PC-3, 3 days): 7.43 µM
EC50 (C4-2B/MDV-R cells [7]; C4-2B/MDV-R, 3 days): 31.3 µM
IC50 (human p110α/p85α): 2.09 µM
ΔTm50 Akt (Akt [2]): 1.18 °C
effect on Akt pS473 [5]: lost their inhibitory effect
EC50 (22RV1 cells; 22RV1, 3 days): 17.6 µM
cell cycle distribution (G0/G1 and S-phase) (C4-2B cells [9]): significantly increased G0/G1 population accompanied with a large reduction of S-phase cells
ΔTm50 p110β (p110β [3]; [13]): 04.02 °C
ΔTm50 p110β (p110β [4]): 1.72 °C
ΔTm50 VPS34 (VPS34; [13]): 0.42 °C
IC50 (human p110δ/p85α): 0.374 µM
Aqueous solubility (aqueous solubility assay): < 1.0 mg/ml and <2.74 mM
cell cycle distribution (G0/G1 and S-phase) (C4-2B/MDV-R cells [12]): significantly increased G0/G1 population accompanied with a large reduction of S-phase cells
ΔTm50 p110γ (p110γ; [13]): 0.68 °C
ΔTm50 p110α (p110α; [13]): 1.57 °C

SMILES: C[C@@H](Nc1cc(F)cc(F)c1)c1cc(C(=O)N(C)C)cc2c(=O)cc(N3CCOCC3)oc12 [AZD8186]
effect on Akt pS473 (Akt pS473 in LNCaP cells): completely abolished
effect on Akt pS473 [5]: only partially inhibited

SMILES: O=c1[nH]c2ccccc2n1C1CCN(Cc2ccc(-c3nc4cc5[nH]cnc5cc4nc3-c3ccccc3)cc2)CC1 [AKT-i8]
effect on Akt pS473 (Akt pS473 in LNCaP cells): completely abolished
effect on Akt pS473 [5]: retained their full capacity

SMILES: CNC(=O)c1ccc(N2C(=S)N(c3ccc(C#N)c(C(F)(F)F)c3)C(=O)C2(C)C)cc1F [MDV3100]
effect on FBS-stimulated Akt pS473 levels (Akt pS473 in C4-2B cells): enhanced
